PolyA inh – yeast polyadenylation inhibition. S. cerevisiae SKY197-pL101 polyadenylation reporter, beta-gal luminescence; efflux-impaired pdr1/pdr3 knockout yeast; score 100 = 6 SD above DMSO. activity score, % at 12 µM. hit rate 0.02% among 300,000;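 active = lowest replicate activity score at least 50, where 100 means six control SD above control mean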;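 note: yeast exposed to compound for 9 h at 30 °C; higher score means more reporter readthrough which indicates perturbed polyadenylation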
procasp3 activ – activators of human procaspase-3; P42574; activation, % at 8.5 µM; recombinant procaspase-3 D3A, Ac-DEVD-pNA absorbance 405 nm; hit rate 0.11% among 330,000;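 active = activation above the mean of all tested compounds plus 3 SD, cut at about 21% in these data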;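 note: 0% = DMSO alone and 100% = DMSO wells spiked with extra 5 µM PC-3 D3A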
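Assay system: Autoprocessing-dead procaspase-3 D3A mutant enzyme; also added: Ac-DEVD-pNA; doses: one concentration, 8.5 µM nominal, 0.8% DMSO; times: 1 h compound preincubation, 2 h substrate hydrolysis at 25 °C; technique: 405 nm absorbance of p-nitroaniline, reads at 0 and 120 min; measure: % activation between DMSO and enzyme-spiked controls; repeats: single replicate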
IMP-1 inh-1 – inhibitors of Pseudomonas aeruginosa IMP-1 metallo-beta-lactamase; purified IMP-1, nitrocefin hydrolysis, epi-absorbance fluorescence; inhibition, % at 5.6 µM; hit rate 0.45% among 290,000; AID 1556;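 active = inhibition above the mean plus 3 SD of all compounds in the same screening run, cut at about 4.5% in these data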;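 note: 0% = IMP-1 with DMSO and 100% = DMSO wells lacking enzyme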
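System: purified recombinant IMP-1 beta-lactamase. Medium: Zinc- and detergent-supplemented HEPES buffer, pH 7.1. Compound: one 5.6 µM dose […]. Schedule: 15 min preincubation plus 25 min reaction at 25 °C. Technique: Epi-absorbance fluorescence, 480 nm excitation, 530 nm emission.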
VIM-2 inhibitor – inhibitors of Pseudomonas aeruginosa VIM-2 metallo-beta-lactamase; purified VIM-2, nitrocefin hydrolysis, epi-absorbance fluorescence; inhibition, % at 5.6 µM; hit rate 0.89% among 290,000; AID 1527;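 active = inhibition above the mean of all tested compounds plus 3 SD, cutoff set per screening run, cut at about 7.5% in these data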;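 note: red hydrolysis product quenches plate fluorescence so inhibitors raise well fluorescence; 0% = enzyme with DMSO and 100% = DMSO without enzyme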
procasp7 counter – activates human procaspase-7, counter-screen for procaspase-3 activators; hit rate 0.093% among 330,000; P55210; recombinant procaspase-7, Ac-DEVD-pNA absorbance 405 nm; D23A/D198A/D206A triple mutant, cannot self-cleave; scale: DMSO 0, 5 µM enzyme 100; activation, % at 8.5 µM;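 active = percent activation above the screen-wide mean plus 3 SD, cut at about 25% in these data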
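Assay system: Uncleavable procaspase-7 mutant enzyme; Input: 2 µM procaspase-7 mutant as dispensed; Also added: DEVD-pNA substrate; Medium: Zinc-free HEPES pH 7.4 with 300 mM NaCl, 0.01% Triton X-100; Timing: 1 h compound preincubation, 2 h substrate cleavage, 25 °C; Measured by: Epi-absorbance of released pNA at 405 nm, two timepoints.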
Neddylation inh – cullin neddylation inhibition. P61081+Q13564. TR-FRET cullin neddylation, biochemical. calls only at 25 µM. hit rate 0.58% among 360,000. AID 651699; in the data active = inhibition above about 36%
Target sequence (P61081 whole entry, looked up): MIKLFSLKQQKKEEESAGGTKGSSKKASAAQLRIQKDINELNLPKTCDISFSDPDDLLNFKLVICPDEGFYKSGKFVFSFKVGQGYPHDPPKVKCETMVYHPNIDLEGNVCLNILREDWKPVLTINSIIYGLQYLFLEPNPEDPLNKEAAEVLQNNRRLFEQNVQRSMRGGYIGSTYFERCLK
Target sequence (Q13564 whole entry, looked up): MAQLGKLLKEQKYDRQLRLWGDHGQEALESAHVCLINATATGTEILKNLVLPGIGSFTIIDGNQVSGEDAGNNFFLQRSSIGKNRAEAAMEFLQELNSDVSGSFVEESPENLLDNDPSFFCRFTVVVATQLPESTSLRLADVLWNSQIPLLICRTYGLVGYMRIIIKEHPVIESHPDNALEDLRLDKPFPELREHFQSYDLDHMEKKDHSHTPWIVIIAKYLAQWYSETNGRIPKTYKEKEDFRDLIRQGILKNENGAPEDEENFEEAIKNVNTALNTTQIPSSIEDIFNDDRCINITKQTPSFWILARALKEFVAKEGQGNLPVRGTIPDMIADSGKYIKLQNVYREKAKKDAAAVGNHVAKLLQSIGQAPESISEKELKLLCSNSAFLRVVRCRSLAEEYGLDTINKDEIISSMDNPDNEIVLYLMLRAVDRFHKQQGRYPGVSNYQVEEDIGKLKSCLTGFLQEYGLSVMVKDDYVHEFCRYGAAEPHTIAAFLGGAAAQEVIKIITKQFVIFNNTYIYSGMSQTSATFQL
IMP-1 inh-2 – IMP-1 inhibition, counter-screen for VIM-2 inhibitors; shares compounds with VIM-2 inhibitor; 1,300 tested, under 10 active; inhibition, % at 5.6 µM; purified IMP-1, nitrocefin hydrolysis, epi-absorbance fluorescence; call rule not given here;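 note: 0% = enzyme with vehicle and 100% = vehicle without enzyme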
VIM-2 FRET inh – VIM-2 FRET inhibition, artifact counter-screen; shares compounds with VIM-2 inhibitor; purified VIM-2, CCF2 FRET substrate hydrolysis; inhibition, % at 5.6 µM; hit rate 23% among 1,300; AID 1857;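 active = inhibition above the mean of all tested compounds plus 3 SD, cut at about 19% in these data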;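 note: 0% = VIM-2 plus DMSO and 100% = no enzyme wells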
TEM-1 inh – selectivity counter-screen for VIM-2 inhibitors: E. coli TEM-1 inhibitors. inhibition, % at 5.6 µM. hit rate 3% among 1,300. Purified TEM-1, nitrocefin hydrolysis, epi-absorbance fluorescence. AID 1866. shares compounds with VIM-2 inhibitor;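 active = inhibition above that campaign's mean inhibition plus 3 SD, cut at about 0.46% in these data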;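 note: 0% = TEM-1 with DMSO and 100% = TEM-1 with 100 µM potassium clavulanate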
VIM-2 confirm 2 – confirmation of P. aeruginosa VIM-2 metallo-beta-lactamase inhibitors. hit rate 96% among 1,300. shares compounds with VIM-2 inhibitor. inhibition, % at 5.6 µM. AID 2187. purified VIM-2, nitrocefin hydrolysis, epi-absorbance;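 active = inhibition of the VIM-2 beta-lactamase enzyme above about 11% from the earlier first-round screen, limit read from the data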;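 note: 0% = VIM-2 with DMSO and 100% = buffer wells without enzyme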
Starred values were filed as active, the others as inactive; i = inactive; . = no result given. The list is not random: actives were taken first. Their share in the collection is about 1.7%.

SMILES	PolyA inh	procasp3 activ	IMP-1 inh-1	VIM-2 inhibitor	procasp7 counter	Neddylation inh	IMP-1 inh-2	VIM-2 FRET inh	TEM-1 inh	VIM-2 confirm 2
COCCNC(=O)c1ccc2snnc2c1	6	11	-4	-1	5	i	.	.	.	.
Cc1ccnc(NC(=O)c2ccc(Br)s2)c1	-10	-2	-4	-3	12	i	.	.	.	.
O=C(CNS(=O)(=O)Cc1ccccc1)NNc1ccccc1	.	.	.	.	.	i	.	.	.	.
CN1CCN(c2ccc(NC(=O)COc3ccccc3Cl)cc2)CC1	-13	-1	-3	20*	9	i	-3	-1	-6	40*
Cc1cc(=O)oc2c(C)c(OCC(=O)NCCCn3ccnc3)ccc12	-8	4	-3	19*	12	i	-3	-6	-8	35*
Cc1n[nH]c(=S)n1-c1cccc(Cl)c1	3	1	-1	14*	-11	i	-3	36*	-7	23*
O=C(COc1ccc2c3c(c(=O)oc2c1)CCC3)Nc1ccc(CN2CCOCC2)cc1	8	4	-4	18*	5	i	-3	0	-6	27*
CCN1CCN(c2ccc(NC(=O)c3ccc(Br)o3)cc2)CC1	23	.	-1	15*	.	i	-3	-2	-4	24*
NC(=O)C[n+]1ccc(/C=N/O)cc1	-1	-7	-3	-2	5	i	.	.	.	.
S=c1[nH]nc(-c2ccccc2)n1CC1CCCO1 (stereo unspecified)	23	-3	-7	30*	-1	i	-3	48*	-6	32*
COC(=O)c1c(N(S(C)(=O)=O)S(C)(=O)=O)sc2c1CCN(c1ncc(C(F)(F)F)cc1Cl)C2	10	-4	3	-2	-1	i	.	.	.	.
COc1ccc(N2CCc3c(C)nc4c(OC)cc(OC)cc4c32)cc1	-3	-2	-2	15*	-1	i	-5	-23	-6	22*
COc1ccc(COCC(O)CN2CCC(CN3C(=O)c4cccc5cccc(c45)C3=O)CC2)cc1OC (stereo unspecified)	16	-4	-3	14*	2	i	-4	3	-8	27*
Fc1ccc(-c2ccc(/C=N/n3cnnc3)o2)cc1	4	8	-2	18*	-7	i	-2	-1	-6	30*
N#Cc1nc(-c2ccccc2)oc1N1CCCCC1	-1	1	0	0	-8	.	.	.	.	.
COc1cc([N+](=O)[O-])ccc1-c1ccc(/C=N/NC(=O)c2ccccc2O)o1	7	.	-4	-4	.	.	.	.	.	.
CCCn1c2ccc(C)cc2c2nnc(SCCN3CCOCC3)nc21	1	3	-1	17*	-10	i	-3	3	-7	27*
CCCn1c(NCc2cccs2)nc2ccccc21	3	0	1	-1	-5	i	.	.	.	.
COC(=O)c1c(NC(=O)C(=O)NCCCN2CCOCC2)sc2c1CCCC2	15	-1	-4	13*	5	i	-2	0	-1	19*
O=[N+]([O-])c1cc(CN2CCN(c3cccc(C(F)(F)F)c3)CC2)c2cccnc2c1O	-19	-7	-4	35*	1	.	-3	2	-7	15*
CC(=O)Nc1ccc(Nc2cc(N(C)C)c3nonc3c2[N+](=O)[O-])cc1	-13	.	-3	30*	.	i	-3	-3	-6	36*
CC(=O)Nc1ccc(Nc2nc(C)nc3c2nnn3Cc2ccccc2Cl)cc1	19	1	-1	3	-3	.	.	.	.	.
O=C(COc1cc2oc(=O)c3c(c2cc1Cl)CCC3)NCCCn1ccnc1	-7	13	-2	30*	2	i	-2	-5	-6	44*
Nc1c(Br)cc(Br)c(N2CCCC2=O)c1Br	17	-3	-5	-5	2	i	.	.	.	.
O=C(CCC(=O)c1ccccc1)Nc1ccccc1	-4	9	.	.	10	i	.	.	.	.
SMILES	PolyA inh	procasp3 activ	IMP-1 inh-1	VIM-2 inhibitor	procasp7 counter	Neddylation inh	IMP-1 inh-2	VIM-2 FRET inh	TEM-1 inh	VIM-2 confirm 2
Cc1coc2cc3oc(=O)c(Cc4ccccc4)c(C)c3cc12	-11	3	-1	-2	2	i	.	.	.	.
COc1ccc(OC)c(/C=N/NC(=O)CC2C(=O)NN=C2C)c1 (stereo unspecified)	8	-4	-1	29*	9	.	-3	63*	-5	46*
COc1cccc(-c2coc3c(C)c4oc(=O)c(CC(=O)O)c(C)c4cc23)c1	-11	-2	1	16*	-2	i	2	3	-6	30*
CC1CC(C)CN(CCCNS(=O)(=O)c2ccc3c(c2)CCN3C(=O)C2CC2)C1 (stereo unspecified)	-6	6	-4	12*	14	i	-3	-1	-6	8.9*
COCCN(C(=O)c1ccc(N2CCCC2=O)cc1)c1c(N)n(CC(C)C)c(=O)[nH]c1=O	.	1	.	.	-10	i	.	.	.	.
Cc1nc2ncccn2c1-c1csc(Nc2ccc(O)cc2)n1	-3	.	-2	17*	.	i	-4	16	-11	28*
O=C1c2ccccc2C(=O)N1Cc1nc2ccccc2c(=O)n1Cc1ccco1	3	-6	.	.	6	.	.	.	.	.
O=C1N2CCCc3cccc(c32)C12Nc1ccccc1S2 (stereo unspecified)	0	.	-3	-2	.	i	.	.	.	.
CC(C)c1cc(N2CCN(C(=O)c3ccco3)CC2)n2c(nc3ccccc32)c1C#N	2	-2	-1	15*	5	.	-4	-6	-5	32*
Cc1cc(C)nc(NC(=O)/C=C/c2ccccc2Cl)n1	-8	-7	-1	-1	3	i	.	.	.	.
COc1ccc(N(C(=O)c2snc(C(N)=O)c2N)C(C(=O)NC2CCCC2)c2ccco2)cc1 (stereo unspecified)	17	10	-2	-3	-3	i	.	.	.	.
COc1ccc(C(=O)NCc2ccc(C)cc2)cc1S(=O)(=O)N1CCCc2ccccc21	11	-2	-6	-1	0	i	.	.	.	.
Cc1cccnc1NC(=O)c1ccc2c(c1)NC(=O)C(C)S2 (stereo unspecified)	1	-1	.	.	13	i	.	.	.	.
CCCN1C(=O)/C(=C/c2ccncc2)SC1=S	-14	-10	-2	-1	-10	i	.	.	.	.
